Type in all cases: cell-based
Test [1] concerns the target T1, Potassium voltage-gated channel subfamily KQT member 4 (Homo sapiens) (UniProt P56696).
T1 sequence (whole entry): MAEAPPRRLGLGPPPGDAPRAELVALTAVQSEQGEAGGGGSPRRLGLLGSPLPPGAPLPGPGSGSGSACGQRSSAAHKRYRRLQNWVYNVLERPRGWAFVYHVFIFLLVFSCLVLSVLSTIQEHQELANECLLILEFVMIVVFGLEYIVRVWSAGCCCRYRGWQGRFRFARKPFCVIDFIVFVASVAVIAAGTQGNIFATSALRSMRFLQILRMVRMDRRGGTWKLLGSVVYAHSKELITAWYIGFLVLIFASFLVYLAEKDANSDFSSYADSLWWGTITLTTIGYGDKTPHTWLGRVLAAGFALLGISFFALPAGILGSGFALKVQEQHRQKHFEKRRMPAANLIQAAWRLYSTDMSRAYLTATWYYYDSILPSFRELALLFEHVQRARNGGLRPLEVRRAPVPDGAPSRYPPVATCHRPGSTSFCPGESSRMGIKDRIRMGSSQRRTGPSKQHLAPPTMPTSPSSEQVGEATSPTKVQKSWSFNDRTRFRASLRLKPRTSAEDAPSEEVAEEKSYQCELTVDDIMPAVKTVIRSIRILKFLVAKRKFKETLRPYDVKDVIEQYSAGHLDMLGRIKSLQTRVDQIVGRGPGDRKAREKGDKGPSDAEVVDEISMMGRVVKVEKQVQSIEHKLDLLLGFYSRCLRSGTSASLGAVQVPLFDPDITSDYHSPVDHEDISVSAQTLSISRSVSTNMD
Nature of the test: (§1) Activation of human homomeric KCNQ4 expressed in CHOK1 cells at -10 mV by whole cell patch clamp assay. The method in brief:
(§2)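 Whole-cell voltage clamp of CHO-K1 cells expressing homomeric KCNQ4. Holding potential −80 mV with depolarizing steps; current read at −10 mV before and after compound at several concentrations. EC50 derived from the concentration–response relationship, with the Hill coefficient reported.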
On the technique in general: In patch-clamp work, channel activity is measured electrically.

Test [2] concerns the target T2, Potassium voltage-gated channel subfamily KQT member 4 (Homo sapiens, UniProt P56696).
T2 sequence (P56696 whole entry): T1 sequence (whole entry)
The test is described as §1. The method, boiled down: as §2

For test [3], the target named is T3, Potassium voltage-gated channel subfamily KQT member 3 (Rattus norvegicus) (UniProt O88944).
T3 sequence (whole entry): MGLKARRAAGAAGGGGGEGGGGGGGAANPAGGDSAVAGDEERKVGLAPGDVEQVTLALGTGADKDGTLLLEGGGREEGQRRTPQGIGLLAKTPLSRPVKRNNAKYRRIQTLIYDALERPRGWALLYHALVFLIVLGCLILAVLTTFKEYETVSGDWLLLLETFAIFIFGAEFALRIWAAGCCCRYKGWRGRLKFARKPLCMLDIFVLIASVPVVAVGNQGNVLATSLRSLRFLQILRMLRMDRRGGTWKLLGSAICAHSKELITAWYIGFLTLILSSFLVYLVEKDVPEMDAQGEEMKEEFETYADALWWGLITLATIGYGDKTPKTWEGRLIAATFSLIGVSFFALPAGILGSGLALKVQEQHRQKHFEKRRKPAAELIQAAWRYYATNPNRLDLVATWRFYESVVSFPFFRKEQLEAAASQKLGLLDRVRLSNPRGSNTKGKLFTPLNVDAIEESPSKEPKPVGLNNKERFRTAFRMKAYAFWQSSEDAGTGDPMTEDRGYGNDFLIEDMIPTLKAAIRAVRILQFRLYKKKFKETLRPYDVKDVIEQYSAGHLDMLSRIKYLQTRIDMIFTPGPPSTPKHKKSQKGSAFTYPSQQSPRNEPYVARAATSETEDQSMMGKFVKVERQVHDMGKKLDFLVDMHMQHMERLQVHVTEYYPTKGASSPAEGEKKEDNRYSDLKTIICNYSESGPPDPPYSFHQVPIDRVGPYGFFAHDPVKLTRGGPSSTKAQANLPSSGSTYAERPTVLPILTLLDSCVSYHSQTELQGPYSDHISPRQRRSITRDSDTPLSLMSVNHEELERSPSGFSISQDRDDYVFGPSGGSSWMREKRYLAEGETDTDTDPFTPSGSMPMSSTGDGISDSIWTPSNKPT
Nature of the test: Activity at rat KCNQ3 expressed in CHOK1 cells assessed as ratio of amplitude of outward current in presence of test compound to amplitude of outward current in absence of test compound at 10 uM at -10 mV by whole cell patch clamp assay. The method in brief: (§3)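 CHO-K1 cells individually transfected with a single KCNQ subtype; whole-cell voltage clamp. Held at −80 mV, stepped from −90 to +60 mV in 10 mV increments (1500 ms), then to −120 mV for 500 ms. Outward current at −10 or +60 mV measured before (I0) and after (I) 10 μM compound; I/I0 >1 counts as activation. More than four cells per compound.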

Test [4] has as its target T3, Potassium voltage-gated channel subfamily KQT member 3 (Rattus norvegicus). Nature of the test: Activity at rat KCNQ3 expressed in CHOK1 cells assessed as ratio of amplitude of outward current in presence of test compound to amplitude of outward current in absence of test compound at 10 uM at +60 mV by whole cell patch clamp assay. The method, boiled down: as §3
Test [5] addresses T1, Potassium voltage-gated channel subfamily KQT member 4 (Homo sapiens). Nature of the test: Activity at human KCNQ4 expressed in CHOK1 cells assessed as ratio of amplitude of outward current in presence of test compound to amplitude of outward current in absence of test compound at 10 uM at +60 mV by whole cell patch clamp assay. The method, boiled down:
as §3

The target is the same in test [6]. Nature of the test: Effect on voltage-dependent activation of human KCNQ4 expressed in CHOK1 cells assessed as negative shift in current activation curve at 10 uM by whole cell patch clamp assay.

pEC50: −log10 of the molar value. Calls of active or inactive are those of the source. No cut-off for these calls is given here.

The term pEC50 denotes −log10 of the EC50, conventionally taken in molar units. Low values mean a high EC50, high ones a low EC50. For the compound `C#CCN(Cc1ccc(F)cc1)c1ccc(NC(=O)OCC)c(NC(=O)OCC)c1`, in test [1], the Activity result is “Dose-dependent effect”. For the same compound, the pEC50 in test [2] was 6.05. Further, the Ratio in test [3] is 1.6; in test [4], 1.7; in test [5] it was 6.6. Besides, the result in test [6] was inactive.
